{"source": "ChEMBL document CHEMBL1131166", "about": "“Bisphenols that stimulate cells to release alkali metal cations: a structure-activity study” (1998)", "format_in_all_cases": "functional, Cercopithecidae", "key": {"[1]": {"system": "COS-7", "assay": "(§1) Fraction of total radioactivity [86Rb] remaining with the compound at a concentration of 10 uM in COS-7 cells", "how_it_was_run": "(§2)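 COS-7 cells grown in DMEM + 10% FCS to 85–98% confluence, loaded ~4 μCi 86RbCl in BSS (HEPES, pH 7.2) 90 min at 37 °C, washed thrice ice-cold BSS, reincubated 37 °C with medium replaced every 10 min; compound (DMSO stock diluted ≥5000-fold in BSS) present 40 min from 20 min. Cell-retained 86Rb at 60 min as fraction of initial total (cells + media); mean ± SD, three experiments.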"}, "[2]": {"system": "COS-7", "assay": "Fraction of total radioactivity [86Rb] remaining with the compound at a concentration of 0.01 uM in COS-7 cells", "how_it_was_run": "as §2"}, "[3]": {"system": "COS-7", "assay": "Fraction of total radioactivity [86Rb] remaining with the compound at a concentration of 0.1 uM in COS-7 cells and value", "how_it_was_run": "as §2"}, "[4]": {"system": "COS-7", "assay": "Fraction of total radioactivity [86Rb] remaining with the compound at a concentration of 1 uM in COS-7 cells", "how_it_was_run": "as §2"}, "[5]": {"system": "COS-7", "assay": "Fraction of total radioactivity [86Rb] remaining with the compound at a concentration of 0 uM in COS-7 cells", "how_it_was_run": "as §2"}, "[6]": {"system": "COS-7", "assay": "as §1", "how_it_was_run": "(§3)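 COS-7 cells grown in DMEM with 10% FCS at 37 °C under 5% CO2 until 85–98% confluent. Loaded with about 4 μCi ⁸⁶RbCl in HEPES BSS (pH 7.2) for 90 min at 37 °C, then washed in ice-cold BSS. Reincubated at 37 °C with medium changed every 10 min; compound in BSS (DMSO ≥5000-fold diluted) given for the last 40 min. Read-out is the cell-retained fraction of total ⁸⁶Rb at 60 min by scintillation counting, mean ± SD of three experiments.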", "remark": "listed apart in the source"}, "[7]": {"system": "COS-7", "assay": "Fraction of total radioactivity [86Rb] remaining with the compound at a concentration of 0.1 uM in COS-7 cells", "how_it_was_run": "as §3"}}, "data": [{"smiles": "Oc1ccc(Cc2ccc(O)cc2)cc1", "values": [{"measurement": "Fraction of accumulated 86Rb remaining.", "setting": "[1]", "value": 0.581}]}, {"smiles": "Oc1ccc2ccccc2c1-c1c(O)ccc2ccccc12", "values": [{"measurement": "Fraction of accumulated 86Rb remaining.", "setting": "[1]", "value": 0.565}]}, {"smiles": "OCCOc1ccc(C2(c3ccc(OCCO)cc3)c3ccccc3-c3ccccc32)cc1", "values": [{"measurement": "Fraction of accumulated 86Rb remaining.", "setting": "[1]", "value": 0.486}]}, {"smiles": "Nc1ccc(C2(c3ccc(N)cc3)c3ccccc3-c3ccccc32)cc1", "values": [{"measurement": "Fraction of accumulated 86Rb remaining.", "setting": "[1]", "value": 0.419}]}, {"smiles": "Oc1ccc(C2(c3ccc(O)cc3)c3ccccc3-c3ccccc32)cc1", "values": [{"measurement": "Fraction of accumulated 86Rb remaining.", "setting": "[2]", "value": 0.532}, {"measurement": "Fraction of accumulated 86Rb remaining.", "setting": "[3]", "value": 0.147}, {"measurement": "Fraction of accumulated 86Rb remaining.", "setting": "[4]", "value": 0.006}, {"measurement": "Fraction of accumulated 86Rb remaining.", "setting": "[1]", "value": 0.003}, {"measurement": "Fraction of accumulated 86Rb remaining.", "setting": "[5]", "value": 0.556}]}, {"smiles": "Oc1ccc(-c2ccc(O)cc2)cc1", "values": [{"measurement": "Fraction of accumulated 86Rb remaining.", "setting": "[6]", "value": 0.604}]}, {"smiles": "O=C1OC(c2ccc(O)cc2)(c2ccc(O)cc2)c2ccccc21", "note": "[PHENOLPHTHALEIN]", "values": [{"measurement": "Fraction of accumulated 86Rb remaining.", "setting": "[2]", "value": 0.461}, {"measurement": "Fraction of accumulated 86Rb remaining.", "setting": "[7]", "value": 0.472}, {"measurement": "Fraction of accumulated 86Rb remaining.", "setting": "[4]", "value": 0.234}, {"measurement": "Fraction of accumulated 86Rb remaining.", "setting": "[1]", "value": 0.091}, {"measurement": "Fraction of accumulated 86Rb remaining.", "setting": "[5]", "value": 0.503}]}]}
